From ChEMBL document CHEMBL4028911, “Discovery of a Small-Molecule Bromodomain-Containing Protein 4 (BRD4) Inhibitor That Induces AMP-Activated Protein Kinase-Modulated Autophagy-Associated Cell Death in Breast Cancer” (J Med Chem, 2017)
The source made the active and inactive calls. The rule behind the calls is not given here.

Assays:
MCF7 = assay: Induction of autophagy in human MCF7 cells assessed as cytoplasmic vacuolization at 1.5 uM by electron microscopy; assay type: functional, cell-based
How it was run: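 MCF-7 (1.5 µM) or MDA-MB-231 (3 µM) cells treated for indicated times. Cytoplasmic vacuoles examined by transmission electron microscopy.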

[1] = molecular target: Bromodomain-containing protein 4 (Homo sapiens, UniProt O60885); assay: Inhibition of BRD4 in human MCF7 cells assessed as downregulation of c-Myc expression at 1.5 uM measured up to 36 hrs by Western blot analysis; assay type: cell-based
How it was run: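 MCF-7 (1.5 μM) or MDA-MB-231 (3 μM) cells treated for indicated times. Adherent and floating cells lysed in RIPA with 1 mM PMSF. Equal protein run on 10-15% SDS-PAGE, blotted to PVDF, blocked in milk or BSA, HRP/ECL detection. β-actin loading control.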

[2] = molecular target: Bromodomain-containing protein 2 (Homo sapiens, UniProt P25440); assay: Inhibition of recombinant human N-terminal GST-tagged BRD2 bromodomain-1 (65 to 187 residues) expressed in Escherichia coli expression system after 120 mins by TR-FRET assay
How it was run: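 TR-FRET bromodomain binding. Recombinant BRD domain, BET ligand and test agent in 20 μl assay buffer with 1% DMSO final. Incubated 120 min at room temperature. Blank lacks BET ligand.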

MDA-MB-231 = assay: Induction of autophagy in human MDA-MB-231 cells assessed as induction of autophagic vacuoles at 3 uM by MDC-based fluorescence microscopy; assay type: functional, cell-based
How it was run: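 MDA-MB-231 cells exposed to 3 μM for indicated times, stained with 0.05 mM monodansylcadaverine, and autophagic vacuoles viewed by fluorescence microscopy.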

Sequence of Bromodomain-containing protein 2 (P25440 whole entry, the tested form may be a part): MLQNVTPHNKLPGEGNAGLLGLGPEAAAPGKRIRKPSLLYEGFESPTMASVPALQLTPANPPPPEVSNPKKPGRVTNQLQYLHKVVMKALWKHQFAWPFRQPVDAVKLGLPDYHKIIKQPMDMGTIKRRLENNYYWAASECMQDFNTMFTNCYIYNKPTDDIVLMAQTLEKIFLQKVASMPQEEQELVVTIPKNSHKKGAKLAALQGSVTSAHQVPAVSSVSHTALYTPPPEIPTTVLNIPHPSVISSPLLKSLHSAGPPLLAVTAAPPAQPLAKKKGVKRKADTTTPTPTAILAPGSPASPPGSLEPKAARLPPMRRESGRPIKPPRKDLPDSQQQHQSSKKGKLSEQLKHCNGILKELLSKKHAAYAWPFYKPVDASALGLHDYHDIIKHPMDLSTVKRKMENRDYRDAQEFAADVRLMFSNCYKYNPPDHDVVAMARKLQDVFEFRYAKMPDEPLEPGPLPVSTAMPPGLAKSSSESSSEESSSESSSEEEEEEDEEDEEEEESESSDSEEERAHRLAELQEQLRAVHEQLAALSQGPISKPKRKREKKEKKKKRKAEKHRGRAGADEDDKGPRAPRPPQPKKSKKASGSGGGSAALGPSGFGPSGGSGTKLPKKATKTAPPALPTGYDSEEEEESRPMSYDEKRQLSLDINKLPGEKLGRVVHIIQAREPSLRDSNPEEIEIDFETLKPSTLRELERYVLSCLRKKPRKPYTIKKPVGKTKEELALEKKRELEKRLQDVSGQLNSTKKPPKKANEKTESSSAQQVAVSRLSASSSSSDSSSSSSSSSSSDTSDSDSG

inhibition [1]: Active
IC50 [2]: 24.6 µM
SMILES: Cc1cc(-c2nc3sc4c(c3c(=O)[nH]2)CCN(C)C4)cc(C)c1O
Activity (MCF7): Active
Activity (MDA-MB-231): Active
